# How the values were obtained:
# Assay type in all cases: functional
# Enterococcus faecalis = test: Minimum inhibitory concentration against […] MGH-2; settings: Enterococcus faecalis; read-out: MIC
# Procedure, shortened: (§1)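 Standard microdilution method against a panel of five Gram-negative and five Gram-positive bacterial strains. The MIC (µg/mL) was recorded for each strain.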
# Escherichia coli = test: Minimum inhibitory concentration against Escherichia coli Vogel; settings: Escherichia coli; read-out: MIC; procedure, shortened: as §1
# Streptococcus pyogenes = test: Minimum inhibitory concentration against Streptococcus pyogenes C-203; settings: Streptococcus pyogenes; read-out: MIC; procedure, shortened: as §1
# Klebsiella pneumoniae = test: Minimum inhibitory concentration against Klebsiella pneumoniae MGH-2; settings: Klebsiella pneumoniae; read-out: MIC; procedure, shortened: as §1
# Pseudomonas aeruginosa = test: Minimum inhibitory concentration against Pseudomonas aeruginosa UI-18; settings: Pseudomonas aeruginosa; read-out: MIC; procedure, shortened: as §1
# Streptococcus pneumoniae = test: Minimum inhibitory concentration against Streptococcus pneumoniae SV-1; settings: Streptococcus pneumoniae; read-out: MIC; procedure, shortened: as §1
# Staphylococcus aureus [1] = test: Minimum inhibitory concentration against Staphylococcus aureus UC-76; settings: Staphylococcus aureus; read-out: MIC; procedure, shortened: as §1
# Providencia rettgeri = test: Minimum inhibitory concentration against Providencia rettgeri M-1771; settings: Providencia rettgeri; read-out: MIC; procedure, shortened: as §1
# Enterobacter cloacae = test: Minimum inhibitory concentration against […] MA-2646; settings: Enterobacter cloacae; read-out: MIC; procedure, shortened: as §1
# Staphylococcus aureus [2] = test: Minimum inhibitory concentration against Staphylococcus aureus H-228; settings: Staphylococcus aureus; read-out: MIC; procedure, shortened: as §1
MIC (Enterococcus faecalis) [µg/mL],MIC (Escherichia coli) [µg/mL],MIC (Streptococcus pyogenes) [µg/mL],MIC (Klebsiella pneumoniae) [µg/mL],MIC (Pseudomonas aeruginosa) [µg/mL],MIC (Streptococcus pneumoniae) [µg/mL],MIC (Staphylococcus aureus [1]) [µg/mL],MIC (Providencia rettgeri) [µg/mL],MIC (Enterobacter cloacae) [µg/mL],MIC (Staphylococcus aureus [2]) [µg/mL],SMILES
0.2,0.2,0.2,0.4,3.1,0.2,0.025,0.4,0.2,0.05,CN(C)c1ccc(C2CN(c3nc4c(cc3F)c(=O)c(C(=O)O)cn4C3CC3)CC2N)cc1 (trans isomer)
0.8,0.2,0.8,0.4,3.1,0.8,0.2,0.8,0.2,1.6,CCOC(=O)C1CC1C1CN(c2cc3c(cc2F)c(=O)c(C(=O)O)cn3C2CC2)CC1N (trans isomer)
0.05,0.1,0.05,0.2,1.6,0.05,0.025,0.2,0.1,0.1,NCC1CN(c2c(F)cc3c(=O)c(C(=O)O)cn(C4CC4)c3c2F)CC1c1ccc(N)cc1 (stereo not given)
0.1,0.2,0.1,0.2,3.1,0.1,0.013,0.4,0.2,0.025,CN(C)c1ccc(C2CN(c3c(F)cc4c(=O)c(C(=O)O)cn(C5CC5)c4c3F)CC2N)cc1 (stereo not given)
0.2,0.1,0.1,0.2,1.6,0.1,0.05,0.4,0.1,0.1,COc1ccc(C2CN(c3nc4c(cc3F)c(=O)c(C(=O)O)cn4C3CC3)CC2N)cc1 (trans isomer)
0.4,0.4,0.4,0.8,6.3,0.4,0.1,1.6,0.8,0.2,CC(C)c1ccc(C2CN(c3nc4c(cc3F)c(=O)c(C(=O)O)cn4C3CC3)CC2N)cc1 (trans isomer)
0.8,1.6,0.1,1.6,6.3,0.2,0.2,3.1,1.6,1.6,NCc1cccc(C2CN(c3c(F)cc4c(=O)c(C(=O)O)cn(C5CC5)c4c3F)CC2CN)c1 (trans isomer)
0.4,0.4,0.4,0.8,3.1,0.4,0.05,1.6,0.4,0.1,COC(=O)c1ccc(C2CN(c3c(F)cc4c(=O)c(C(=O)O)cn(C5CC5)c4c3F)CC2N)cc1 (stereo not given)
0.1,0.1,0.05,0.2,1.6,0.05,0.013,0.4,0.1,0.025,COc1ccc(C2CN(c3c(F)cc4c(=O)c(C(=O)O)cn(C5CC5)c4c3F)CC2N)cc1 (trans isomer)
0.1,0.2,0.1,0.4,3.1,0.1,0.025,0.8,0.4,0.05,COc1ccccc1C1CN(c2c(F)cc3c(=O)c(C(=O)O)cn(C4CC4)c3c2F)CC1N (trans isomer)
1.6,1.6,1.6,3.1,2.5,1.6,0.4,6.3,1.6,1.6,CCOC(=O)C1CC1C1CN(c2nc3c(cc2F)c(=O)c(C(=O)O)cn3C2CC2)CC1N (trans isomer)
0.2,0.4,0.4,0.4,3.1,0.2,0.05,0.8,0.4,0.1,NC1CN(c2nc3c(cc2F)c(=O)c(C(=O)O)cn3C2CC2)CC1c1ccc(Cl)c(Cl)c1 (trans isomer)
1.6,3.1,0.2,3.1,12.5,0.8,0.8,6.3,3.1,3.1,NCc1cccc(C2CN(c3nc4c(cc3F)c(=O)c(C(=O)O)cn4C3CC3)CC2CN)c1 (trans isomer)

# Source: ChEMBL document CHEMBL1126564, “Synthesis and antimicrobial evaluation of a series of 7-[3-amino (or aminomethyl)-4-aryl (or cyclopropyl)-1-pyrrolidinyl]-4-quinolone- and -1,8-naphthyridone-3-carboxylic acids” (1993)
